{"source": "ChEMBL document CHEMBL1143007", "about": "“Synthesis and evaluation of 4/5-hydroxy-2,3-diaryl(substituted)-cyclopent-2-en-1-ones as cis-restricted analogues of combretastatin A-4 as novel anticancer agents” (J Med Chem, 2007)", "key": {"[1]": {"assay": "AUC in iv dosed Swiss Albino mouse plasma", "format": "ADME, organism-based", "method_in_brief": "(§1)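 Swiss albino mice (6-8 weeks, ~25 g) dosed intravenously with compound in a cosolvent formulation diluted in 5% dextrose. Blood drawn by orbital bleed under mild ether at 3, 10, 30 min, 1, 2, 4, 6, 8 and 24 h into EDTA, with no more than five bleeds per mouse. Plasma was solvent-extracted and measured by C18 HPLC against an internal standard and a standard curve. Results are mean ± SD, n = 3.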"}, "[2]": {"assay": "Mean residence time in iv dosed Swiss Albino mouse plasma", "format": "ADME, organism-based", "method_in_brief": "as §1"}, "Mus musculus": {"test_system": "Mus musculus", "assay": "Volume of distribution in iv dosed Swiss Albino mouse plasma", "format": "ADME, organism-based", "settings": "in vivo", "method_in_brief": "as §1"}, "HT-29": {"test_system": "HT-29", "assay": "Cytotoxicity against human HT29 cells after 72 hrs by MTT assay", "format": "cell-based", "settings": "Homo sapiens, HT-29, 72 h; read-out: IC50", "method_in_brief": "(§2)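 MTT assay. Cells seeded at 5000-10 000 per well and incubated at 37 °C in CO₂ with compound at 1-100 µg/mL in triplicate wells for 72 h, then MTT added. Absorbance read at 540 nm; % cytotoxicity = 100 × (1 − treated/control). IC50 obtained by nonlinear regression; NA means IC50 above 100 µg/mL.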"}, "[3]": {"assay": "Antitumor activity in primary tumor colon xenografted Balb/C athymic nude mouse assessed as decreased tumor volume at 20 mg/kg, iv on day 22 relative to control", "format": "functional, Homo sapiens", "set-up": "scale not given: the % may be the effect or the level left", "method_in_brief": "(§3)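 PTC colon tumour cells (15 × 10⁶ cells/100 µL) inoculated subcutaneously in Balb/c athymic nude mice aged 6-8 weeks, about 20 g; 3 animals per group. Dosing began at about 500 mm³: 20 mg/kg i.v. once daily for 14 days, cosolvent formulation diluted in 5% dextrose; controls received vehicle. Caliper volume W×W×L×0.4 every fourth day; regression = (1 − treated/control volume) × 100; Dunnett comparison, p < 0.05.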"}, "ECV-304 [4]": {"test_system": "ECV-304", "assay": "Enhanced mitotic arrest in human ECV304 cells assessed as accumulation at G2/M phase at 1 uM after 24 hrs relative to control", "format": "functional", "method_in_brief": "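ECV304 at 1.5 × 10⁶ cells per 90 mm dish in DMEM with 10% FCS overnight, then 1 µM for 24 h in fresh medium. Cells trypsinised, fixed in ice-cold 70% ethanol, treated with trypsin inhibitor and RNase, and stained with propidium iodide in the dark at 4-10 °C for 1 h. Flow cytometry with low gate at 10% of the G1 peak; G1 and G2/M fractions against untreated control.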"}, "Homo sapiens": {"test_system": "Homo sapiens", "assay": "Antitumor activity in primary tumor colon xenografted Balb/C athymic nude mouse assessed as decreased tumor volume at 20 mg/kg, iv on day 19", "format": "functional, organism-based", "set-up": "dose 20 mg/kg", "method_in_brief": "as §3"}, "MIA PaCa-2": {"test_system": "MIA PaCa-2", "assay": "Cytotoxicity against human MiaPaCa2 cells after 72 hrs by MTT assay", "format": "cell-based", "settings": "Homo sapiens, MIA PaCa-2, 72 h; read-out: IC50", "method_in_brief": "as §2"}, "KB": {"test_system": "KB", "assay": "Cytotoxicity against human KB cells after 72 hrs by MTT assay", "format": "cell-based", "settings": "Homo sapiens, KB, 72 h; read-out: IC50", "method_in_brief": "as §2"}, "DU-145": {"test_system": "DU-145", "assay": "Cytotoxicity against human DU145 cells after 72 hrs by MTT assay", "format": "cell-based", "settings": "Homo sapiens, DU-145, 72 h; read-out: IC50", "method_in_brief": "as §2"}, "[5]": {"assay": "Cytotoxicity against human primary tumor colon cells", "format": "cell-based"}, "ECV-304 [6]": {"test_system": "ECV-304", "assay": "Apoptosis in strongly adherent human ECV304 cells at 1000 nM assessed as DNA fragmentation", "format": "functional, cell-based", "method_in_brief": "(§4)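 ECV304 plated at 2 × 10⁶ cells per 90 mm dish in DMEM with 10% FCS, allowed 5-6 h to reattach, then exposed to 10 nM-1 µM for 24 h in fresh medium; 100 nM positive control. Strongly and loosely adherent cells harvested separately and lysed (1 mM Tris-Cl, 20 mM EDTA pH 8, 1% NP-40).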"}, "[7]": {"assay": "Aqueous solubility in phosphate buffer at pH 7.4"}, "L132": {"test_system": "L132", "assay": "Cytotoxicity against human L132 cells after 72 hrs by MTT assay", "format": "cell-based", "settings": "Homo sapiens, L132, 72 h; read-out: IC50", "method_in_brief": "as §2"}, "[8]": {"assay": "Cytotoxicity against human PA1 cells after 72 hrs by MTT assay", "format": "cell-based, PA-1", "settings": "Homo sapiens, PA-1, 72 h; read-out: IC50", "method_in_brief": "as §2"}, "ECV-304 [9]": {"test_system": "ECV-304", "assay": "Apoptosis in loosely adherent human ECV304 cells assessed as DNA fragmentation", "format": "functional, cell-based", "method_in_brief": "as §4"}, "[10]": {"assay": "Clearance in iv dosed Swiss Albino mouse plasma", "format": "ADME, organism-based", "method_in_brief": "as §1"}, "HEK293": {"test_system": "HEK293", "assay": "Cytotoxicity against human HEK293 cells after 72 hrs by MTT assay", "format": "cell-based", "settings": "Homo sapiens, HEK293, 72 h; read-out: IC50", "method_in_brief": "as §2"}, "[11]": {"assay": "Cytotoxicity against human Hep2 cells after 72 hrs by MTT assay", "format": "cell-based, HEp-2", "settings": "Homo sapiens, HEp-2, 72 h; read-out: IC50", "method_in_brief": "as §2"}, "ECV-304 [12]": {"test_system": "ECV-304", "assay": "Apoptosis in strongly adherent human ECV304 cells at 100 nM assessed as DNA fragmentation", "format": "functional, cell-based", "method_in_brief": "as §4"}, "[13]": {"assay": "Half life in iv dosed Swiss Albino mouse plasma", "format": "ADME, organism-based", "method_in_brief": "as §1"}, "[14]": {"assay": "Cytotoxicity against human ECV304 cells after 72 hrs by MTT assay", "format": "cell-based, ECV-304", "settings": "Homo sapiens, ECV-304, 72 h; read-out: IC50", "method_in_brief": "as §2"}, "[15]": {"assay": "Inhibition of tubulin polymerization in bovine brain", "set-up": "species or system Bos taurus", "method_in_brief": "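Compounds were added from DMSO stocks, with final DMSO below 0.4%. A340 was read every 60 s, and the area under the curve was taken as polymer amount, with the control set to 100%. IC50 is the concentration giving 50% inhibition.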"}, "ECV-304 [16]": {"test_system": "ECV-304", "assay": "Apoptosis in strongly adherent human ECV304 cells at 10 nM assessed as DNA fragmentation", "format": "functional, cell-based", "method_in_brief": "as §4"}, "[17]": {"assay": "Cmax in iv dosed Swiss Albino mouse plasma", "format": "ADME, organism-based", "set-up": "route intravenous", "method_in_brief": "as §1"}}, "note": "The source made the active and inactive calls. The calls are words filed in the database; no cut-off is given here."}
{"smiles": "COc1ccc(C2=C(c3cc(OC)c(OC)c(OC)c3)/C(=N\\O)C(O)C2)cc1", "note": "(stereo not given)", "values": [{"measurement": "AUC", "setting": "[1]", "result": 3840, "unit": "ng·h/mL"}, {"measurement": "MRT", "setting": "[2]", "result": 31.8, "unit": "min"}, {"measurement": "Vdss", "setting": "Mus musculus", "result": 46.56, "unit": "mL"}, {"measurement": "IC50", "setting": "HT-29", "result": "< 1", "unit": "µg/mL"}, {"measurement": "Activity", "setting": "[3]", "result": 45.8, "unit": "%"}, {"measurement": "Activity", "setting": "ECV-304 [4]", "result": 59, "unit": "%"}, {"measurement": "Activity", "setting": "Homo sapiens", "result": "Active"}, {"measurement": "IC50", "setting": "MIA PaCa-2", "result": "< 1", "unit": "µg/mL"}, {"measurement": "IC50", "setting": "KB", "result": "< 1", "unit": "µg/mL"}, {"measurement": "IC50", "setting": "DU-145", "result": "> 100", "unit": "µg/mL"}, {"measurement": "IC50", "setting": "[5]", "result": 0.271, "unit": "µg/mL"}, {"measurement": "Activity", "setting": "ECV-304 [6]", "result": "inactive"}, {"measurement": "solubility", "setting": "[7]", "result": 360, "unit": "µM"}, {"measurement": "IC50", "setting": "L132", "result": "< 1", "unit": "µg/mL"}, {"measurement": "IC50", "setting": "[8]", "result": "< 1", "unit": "µg/mL"}, {"measurement": "Activity", "setting": "ECV-304 [9]", "result": "Dose-dependent effect"}, {"measurement": "clearance", "setting": "[10]", "result": 1.15, "unit": "mL/min"}, {"measurement": "IC50", "setting": "HEK293", "result": 4.2, "unit": "µg/mL"}, {"measurement": "IC50", "setting": "[11]", "result": "< 1", "unit": "µg/mL"}, {"measurement": "Activity", "setting": "ECV-304 [12]", "result": "inactive"}, {"measurement": "half-life", "setting": "[13]", "result": 28.2, "unit": "min"}, {"measurement": "IC50", "setting": "[14]", "result": "< 1", "unit": "µg/mL"}, {"measurement": "IC50", "setting": "[15]", "result": 1750, "unit": "nM"}, {"measurement": "Activity", "setting": "ECV-304 [16]", "result": "inactive"}, {"measurement": "Cmax", "setting": "[17]", "result": 7050, "unit": "ng/mL"}]}
{"smiles": "COc1ccc(C2=C(c3cc(OC)c(OC)c(OC)c3)C(=O)C(O)C2)cc1", "note": "(stereo not given)", "values": [{"measurement": "IC50", "setting": "HT-29", "result": "< 1", "unit": "µg/mL"}, {"measurement": "Activity", "setting": "ECV-304 [4]", "result": 54, "unit": "%"}, {"measurement": "IC50", "setting": "MIA PaCa-2", "result": "< 1", "unit": "µg/mL"}, {"measurement": "IC50", "setting": "KB", "result": "< 1", "unit": "µg/mL"}, {"measurement": "IC50", "setting": "DU-145", "result": "> 100", "unit": "µg/mL"}, {"measurement": "Activity", "setting": "ECV-304 [6]", "result": "inactive"}, {"measurement": "IC50", "setting": "L132", "result": "< 1", "unit": "µg/mL"}, {"measurement": "IC50", "setting": "[8]", "result": "< 1", "unit": "µg/mL"}, {"measurement": "Activity", "setting": "ECV-304 [9]", "result": "Dose-dependent effect"}, {"measurement": "IC50", "setting": "HEK293", "result": 6.3, "unit": "µg/mL"}, {"measurement": "IC50", "setting": "[11]", "result": "< 1", "unit": "µg/mL"}, {"measurement": "Activity", "setting": "ECV-304 [12]", "result": "inactive"}, {"measurement": "IC50", "setting": "[14]", "result": "< 1", "unit": "µg/mL"}, {"measurement": "Activity", "setting": "ECV-304 [16]", "result": "inactive"}]}
{"smiles": "COc1ccc(/C=C\\c2cc(OC)c(OC)c(OC)c2)cc1O", "note": "[COMBRETASTATIN A4]", "values": [{"measurement": "AUC", "setting": "[1]", "result": 920, "unit": "ng·h/mL"}, {"measurement": "MRT", "setting": "[2]", "result": 9, "unit": "min"}, {"measurement": "Vdss", "setting": "Mus musculus", "result": 80.82, "unit": "mL"}, {"measurement": "IC50", "setting": "HT-29", "result": 5, "unit": "µg/mL"}, {"measurement": "Activity", "setting": "ECV-304 [4]", "result": 41, "unit": "%"}, {"measurement": "IC50", "setting": "MIA PaCa-2", "result": "< 1", "unit": "µg/mL"}, {"measurement": "IC50", "setting": "KB", "result": "< 1", "unit": "µg/mL"}, {"measurement": "IC50", "setting": "DU-145", "result": 57, "unit": "µg/mL"}, {"measurement": "Activity", "setting": "ECV-304 [6]", "result": "inactive"}, {"measurement": "solubility", "setting": "[7]", "result": 123, "unit": "µM"}, {"measurement": "IC50", "setting": "L132", "result": "< 1", "unit": "µg/mL"}, {"measurement": "IC50", "setting": "[8]", "result": "< 1", "unit": "µg/mL"}, {"measurement": "clearance", "setting": "[10]", "result": 4.86, "unit": "mL/min"}, {"measurement": "IC50", "setting": "HEK293", "result": 5.7, "unit": "µg/mL"}, {"measurement": "IC50", "setting": "[11]", "result": 5, "unit": "µg/mL"}, {"measurement": "Activity", "setting": "ECV-304 [12]", "result": "inactive"}, {"measurement": "half-life", "setting": "[13]", "result": 11.4, "unit": "min"}, {"measurement": "IC50", "setting": "[14]", "result": "< 1", "unit": "µg/mL"}, {"measurement": "IC50", "setting": "[15]", "result": 980, "unit": "nM"}, {"measurement": "Activity", "setting": "ECV-304 [16]", "result": "inactive"}, {"measurement": "Cmax", "setting": "[17]", "result": 3830, "unit": "ng/mL"}]}
